Assay results: ChEMBL document CHEMBL5712071, “BET bromodomain protein inhibition is a therapeutic option for medulloblastoma” (Oncotarget, 2013)
Activity calls are given as the source filed them. No cut-off for these calls is given here.

Columns and labels:
UW228 [1] = assay: Induction of apoptosis in human UW228 cells assessed as increase in population of cells in sub-G1 phase at 500 nM incubated for 72 hrs by flow cytometry; type: functional, cell-based
In short: (§1)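 PI flow cytometry: cells seeded in triplicate, adhered 24h, then exposed to 500 nM JQ1 or DMSO control (methods give 48h culture, legend gives 72h). Harvested by trypsin, washed 3 times in PBS, stained with propidium iodide 15 min, DNA content read by flow cytometry. Sub-G1 fraction taken as apoptotic. Experiments repeated at least 3 times.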

D341 cell line [2] = assay: Induction of apoptosis in human D341 cells assessed as increase in population of cells in G1 phase at 500 nM incubated for 72 hrs by flow cytometry; type: functional, cell-based
In short: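 Cells were cultured with 500 nM JQ1 or DMSO control, trypsinised and washed 3 times in PBS. DNA was stained with propidium iodide for 15 min and DNA content analysed by flow cytometry to give G1 and sub-G1 fractions.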

UW228 [3] = assay: Induction of apoptosis in human UW228 cells assessed as increase in population of cells in G1 phase at 500 nM incubated for 72 hrs by ELISA; type: functional, cell-based
HD-MB03 [4] = assay: Induction of apoptosis in human HD-MB03 cells assessed as increase in population of cells in sub-G1 phase at 500 nM incubated for 72 hrs by flow cytometry; type: functional, cell-based; in short: as §1
ONS-76 [5] = assay: Antiproliferative activity against human ONS-76 cells at 500 nM incubated for 72 hrs by BrdU ELISA method; type: functional, cell-based
In short: (§2)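 Cells seeded in triplicate at 2 × 10^3 per well with 24h adherence, then treated with 500 nM JQ1 or DMSO control for 72h. Proliferation was measured by BrdU incorporation ELISA. Experiments were run independently at least 3 times.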

Daoy [6] = assay: Anti-proliferative activity against human Daoy cells assessed as reduction in cell viability incubated for 120 hrs by MTT assay; type: functional, cell-based
In short: (§3)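 Cells seeded in triplicate at 2 × 10^3 per well and allowed to adhere for 24h. JQ1 was given as serial dilutions in full medium, 1nM-6µM, from a 10 mM DMSO stock. Viability was read by MTT at each time point and IC50 derived from dose-response curves. Culture media were RPMI 1640/10% FCS for HD-MB3 (plus 1% NEAA), ONS-76, Daoy and UW-228, and EMEM/10% FCS for D-283 and D-341.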

Daoy [7] = assay: Induction of apoptosis in human Daoy cells assessed as increase in population of cells in G1 phase at 500 nM incubated for 72 hrs by ELISA; type: functional, cell-based
Daoy [8] = assay: Anti-proliferative activity against human Daoy cells assessed as reduction in cell viability incubated for 96 hrs by MTT assay; type: functional, cell-based; in short: as §3
HD-MB03 [9] = assay: Induction of apoptosis in human HD-MB03 cells assessed as increase in population of cells in sub-G1 phase at 500 nM incubated for 72 hrs by ELISA; type: functional, cell-based
UW228 [10] = assay: Anti-proliferative activity against human UW228 cells assessed as reduction in cell viability incubated for 96 hrs by MTT assay; type: functional, cell-based; conditions: UW228, 96 h; in short: as §3
[11] = target: Bromodomain-containing protein 4 (Homo sapiens) (UniProt O60885); conditions: ONS-76, dose 500.0 nM, time 72.0 hrs
HD-MB03 [12] = assay: Antitumor activity against human HD-MB03 cells xenografted in female athymic (nu/nu) mouse assessed as increase in mouse survival time at 50 mg/kg, ip for 28 days relative to untreated control; type: functional, organism-based; conditions: time 28.0 day
In short: (§4)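 Female athymic nu/nu mice, 4 weeks old, received 2 × 10^7 HD-MB3 cells in Matrigel subcutaneously in the left flank. At 150–200 mm3 they were randomised, n=7 per group, to JQ1 50 mg/kg ip daily or vehicle for 28 days or until tumours exceeded 1000 mm3. Calipers were used, with volume = (breadth × length × height)/2. Time to 1000 mm3 was analysed by Kaplan-Meier.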

[13] = target: Bromodomain-containing protein 4 (Homo sapiens) (UniProt O60885); conditions: HD-MB03, dose 500.0 nM, time 72.0 hrs
Daoy [14] = assay: Induction of apoptosis in human Daoy cells assessed as increase in population of cells in sub-G1 phase at 500 nM incubated for 72 hrs by ELISA; type: functional, cell-based
D341 cell line [15] = assay: Anti-proliferative activity against human D341 cells assessed as reduction in cell viability incubated for 96 hrs by MTT assay; type: functional, cell-based; conditions: D341, 96 h; in short: as §3
HD-MB03 [16] = assay: Anti-proliferative activity against human HD-MB03 cells assessed as reduction in cell viability incubated for 48 hrs by MTT assay; type: functional, cell-based; conditions: HD-MB03, 48 h; in short: as §3
D283 Med = assay: Induction of senescence in human D283 cells assessed as increase in population of cells in G1 phase at 500 nM incubated for 72 hrs by fluorometric SA-beta-gal activity assay; type: functional, cell-based
In short: (§5)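 Senescence read as fluorometric SA-β-gal activity. Cells seeded 2 × 10^3 per well in triplicate and allowed 24h to adhere, then exposed to 500 nM JQ1 or DMSO control for 72h. Assayed per kit protocol. Experiments repeated at least 3 times.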

HD-MB03 [17] = assay: Induction of senescence in human HD-MB03 cells assessed as increase in population of cells in G1 phase at 500 nM incubated for 72 hrs by fluorometric SA-beta-gal activity assay; type: functional, cell-based; in short: as §5
HD-MB03 [18] = assay: Antitumor activity against human HD-MB03 cells xenografted in female athymic (nu/nu) mouse assessed as delay in time required for tumor growth to an average of 1000 mm3 at 50 mg/kg, ip for 28 days relative to untreated control; type: functional; conditions: time 28 day; in short: as §4
[19] = target: Bromodomain-containing protein 4 (Homo sapiens) (UniProt O60885); conditions: HD-MB03, dose 500.0 nM, time 72.0 hrs; remark: listed apart in the source
[20] = target: Bromodomain-containing protein 4 (Homo sapiens) (UniProt O60885); conditions: ONS-76, dose 500.0 nM, time 24.0 hrs
ONS-76 [21] = assay: Anti-proliferative activity against human ONS-76 cells assessed as reduction in cell viability incubated for 96 hrs by MTT assay; type: functional, cell-based; conditions: ONS-76, 96 h; in short: as §3
HD-MB03 [22] = assay: Antiproliferative activity against human HD-MB03 cells at 500 nM incubated for 72 hrs by BrdU ELISA method; type: functional, cell-based; in short: as §2
UW228 [23] = assay: Antiproliferative activity against human UW228 cells at 500 nM incubated for 72 hrs by BrdU ELISA method; type: functional, cell-based; in short: as §2
ONS-76 [24] = assay: Induction of senescence in human ONS-76 cells assessed as increase in population of cells in G1 phase at 500 nM incubated for 72 hrs by fluorometric SA-beta-gal activity assay; type: functional, cell-based; in short: as §5
[25] = target: Bromodomain-containing protein 4 (Homo sapiens) (UniProt O60885); conditions: D341 cell line, dose 500.0 nM, time 24.0 hrs
Daoy [26] = assay: Anti-proliferative activity against human Daoy cells assessed as reduction in cell viability incubated for 72 hrs by MTT assay; type: functional, cell-based; in short: as §3
HD-MB03 [27] = assay: Induction of apoptosis in human HD-MB03 cells assessed as increase in population of cells in G1 phase at 500 nM incubated for 72 hrs by ELISA; type: functional, cell-based

## Cc1sc2c(c1C)C(c1ccc(Cl)cc1)=N[C@@H](CC(=O)OC(C)(C)C)c1nnc(C)n1-2
UW228 [1]
  Activity: Active
D341 cell line [2]
  Activity: Active
UW228 [3]
  Activity: Active
HD-MB03 [4]
  Activity: Active
ONS-76 [5]
  Activity: Active
Daoy [6]
  IC50: 544 nM
Daoy [7]
  Activity: Active
Daoy [8]
  IC50: > 1000 nM
HD-MB03 [9]
  Activity: Active
UW228 [10]
  IC50: > 1000 nM
[11]
  inhibition: Active
HD-MB03 [12]
  Activity: Active
[13]
  inhibition: Active
Daoy [14]
  Activity: Active
D341 cell line [15]
  IC50: 157 nM
HD-MB03 [16]
  IC50: 364 nM
D283 Med
  Activity: Active
HD-MB03 [17]
  Activity: Active
HD-MB03 [18]
  Time: 8 days
[19]
  inhibition: 10%
[20]
  inhibition: Active
ONS-76 [21]
  IC50: 175 nM
HD-MB03 [22]
  Activity: Active
UW228 [23]
  Activity: Active
ONS-76 [24]
  Activity: Active
[25]
  inhibition: Active
Daoy [26]
  IC50: > 1000 nM
HD-MB03 [27]
  Activity: Active
